Experimental data taken from ChEMBL document CHEMBL4049443, “Discovery of 2-[[2-Ethyl-6-[4-[2-(3-hydroxyazetidin-1-yl)-2-oxoethyl]piperazin-1-yl]-8-methylimidazo[1,2-a]pyridin-3-yl]methylamino]-4-(4-fluorophenyl)thiazole-5-carbonitrile (GLPG1690), a First-in-Class Autotaxin Inhibitor Undergoing Clinical Evaluation for the Treatment of Idiopathic Pulmonary …” (J Med Chem, 2017).
Calls of active or inactive are those of the source.

Tests used:
Assay type in all cases: functional, organism-based
[1] = tested on: Mus musculus; assay: Anti-fibrotic activity in BML-induced pulmonary fibrosis C57BL/6 mouse model assessed as reduction in fibrous area with severe distortion of lung structure at 50 mg/kg, po administered bid with 7.5 hrs interval between 2 doses for 21 days relative to control
How it was run: (§1)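 Male C57Bl/6 mice, 11 weeks at delivery, anesthetized and given intranasal bleomycin 30 μg/50 μL; PBS controls. Oral dosing twice daily, 7.5 h apart, 10 mL/kg, from challenge day for 21 days: test agent in PEG 200/0.5% MC, pirfenidone in 0.5% CMC, vehicle controls; 14−24 mice per group. Lungs stained by Mallory method, scored 1–5 (Matsuse-modified Ashcroft) as mean of 10 low-power fields; group median, Mann−Whitney.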

[2] = tested on: Mus musculus; assay: Anti-fibrotic activity in BML-induced pulmonary fibrosis C57BL/6 mouse model assessed as reduction in fibrotic thickening of aveolar/bronchial walls at 50 mg/kg, po administered bid with 7.5 hrs interval between 2 doses for 21 days relative to control; how it was run: as §1
[3] = tested on: Mus musculus; assay: Anti-fibrotic activity in BML-induced pulmonary fibrosis C57BL/6 mouse model assessed as reduction in fibrosis with damage of pulmonary structure at 50 mg/kg, po administered bid with 7.5 hrs interval between 2 doses for 21 days relative to control; how it was run: as §1

Measured: Activity

Cc1ccc(=O)n(-c2ccccc2)c1
active: all assays above
